Source: PubChem (several laboratories)
The full list was thinned out, with hits kept by preference.
MMP-13 inhibitor: MMP13 (human) collagenase inhibition. MMP-13 fTHP FRET cleavage, Mca fluorescence. inhibition, % at 4 µM. 65,000 tested, 0.07% active;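 active = inhibition above the mean of compound-free control plate wells plus 3 SD, cut at about 14% in these data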
Calb biofilm kill: kills Candida albicans biofilms; C. albicans biofilm + clotrimazole, Alamar Blue; inhibition, % at 6 µM; 85,000 tested, 0.14% active; AID 834;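 active = inhibition above 20%; inactive = inhibition below 20%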;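 note: preformed 24 hr biofilms exposed to compound for 48 hr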
hDAT+cocaine: human DAT dopamine uptake with cocaine, either direction; LLC-PK1 hDAT cells, [14C]-dopamine uptake with cocaine IC80; actives deviate in either direction; B-score at 10 µM; 110,000 tested, 1.3% active; AID 449768;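 active = Z score or B-score, a plate-position-corrected score, falls beyond the plate's 99.7% confidence bounds, in either direction; inactive = both scores lie inside the 99.7% bounds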
Target sequence (Q01959 whole entry, looked up): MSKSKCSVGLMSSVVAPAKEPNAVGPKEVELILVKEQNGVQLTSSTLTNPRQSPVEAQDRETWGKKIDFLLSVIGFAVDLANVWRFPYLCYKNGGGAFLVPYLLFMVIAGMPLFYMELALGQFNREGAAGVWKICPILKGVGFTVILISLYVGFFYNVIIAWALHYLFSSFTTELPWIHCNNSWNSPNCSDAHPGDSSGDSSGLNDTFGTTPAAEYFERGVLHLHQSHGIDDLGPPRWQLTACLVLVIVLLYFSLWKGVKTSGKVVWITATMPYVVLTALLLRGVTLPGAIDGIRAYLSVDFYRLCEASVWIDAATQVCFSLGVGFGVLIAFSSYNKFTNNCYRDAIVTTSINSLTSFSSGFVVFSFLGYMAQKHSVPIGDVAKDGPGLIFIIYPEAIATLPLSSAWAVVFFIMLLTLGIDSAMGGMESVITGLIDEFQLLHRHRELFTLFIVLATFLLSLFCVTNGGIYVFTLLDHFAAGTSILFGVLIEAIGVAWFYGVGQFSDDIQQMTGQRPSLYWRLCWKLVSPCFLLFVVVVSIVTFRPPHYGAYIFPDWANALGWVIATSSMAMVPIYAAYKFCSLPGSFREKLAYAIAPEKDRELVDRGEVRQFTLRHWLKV
D1 mod: D1 dopamine receptor (human) allosteric modulation | HEK293 D1, CRE-luciferase, dopamine EC30 potentiation; actives deviate in either direction | B-score at 10 µM | 58,000 tested, 5.9% active;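 active = luminescence count or its row- and column-corrected plate score outside the 99.7% band of the plate's sample wells, on either side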
AP ELISA ortho: alternative pathway complement inhibition, orthogonal assay. Human serum alternative complement pathway, LPS-coated ELISA, C3 deposition; tested in compound mixtures. inhibition, % at 5 µM. 62,000 tested, 0.08% active. AID 1235;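 active = inhibition above 30% in each of the two pooled mixtures holding the compound, so the lower value exceeds 30%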
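Test system: human serum alternative complement pathway, C3 deposition on LPS-coated wells; also added: Plate-bound LPS; doses: 5 µM per compound in ten-compound mixtures; schedule: 1 h at 37 °C; detection: Anti-C3 ELISA, OD 450 nm; evaluation: percent inhibition of C3 deposition onto LPS; repeats: two pool placements per compound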
D1 PAM confirm: D1 receptor (human) allosteric modulation, confirmed | shares compounds with D1 mod | HEK293 D1 CRE-luciferase, dopamine EC30 potentiation; active compounds read high | luminescence at 10 µM | 2,200 tested, 88% active | AID 642;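 active = luminescence in either of two replicates above the same-plate mean plus 3 SD of the low-dose dopamine control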
D1 ag no DA: D1 (human) signaling in absence of dopamine | luminescence at 10 µM | HEK293 D1 CRE-luciferase, luminescence, no dopamine; active compounds read high | shares compounds with D1 mod | 1,900 tested, 0.8% active | AID 646; in the data active = luminescence above about 3900
Isoprot counter: isoproterenol response counter-screen activity for D1 modulators | shares compounds with D1 mod | HEK293 D1 CRE-luciferase, isoproterenol EC30 counter-screen; active compounds read high | luminescence at 10 µM | 2,200 tested, 63% active;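 active = luminescence in either replicate above plate mean of wells with a partly effective reference agonist dose plus 3 SD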;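 note: isoproterenol raises cAMP through native beta-adrenoceptor Gs so signal bypasses D1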
Numbers stand for hits; . = inactive; / = not tested or not shown.

SMILES	MMP-13 inhibitor	Calb biofilm kill	hDAT+cocaine	D1 mod	AP ELISA ortho	D1 PAM confirm	D1 ag no DA	Isoprot counter
CC1CCC(C(=O)NC(C(=O)NCc2cccnc2)C(C)C)CC1 (stereo unspecified)	/	/	.	/	/	/	/	/
CCc1cccc2c(C#N)cn(CC(=O)NCCOC)c12	.	.	.	3	.	.	.	.
c1cnc2c(C3NCCc4c3[nH]c3ccccc43)cccc2c1 (stereo unspecified)	/	/	.	/	/	/	/	/
CCc1nc(N2CCOCC2)c(C#N)c2c1COC(C)(C)C2	.	.	.	5.6	.	15288	/	3408
NC(N)=Nc1nc(CCN2C(=O)c3ccccc3C2=O)cs1	/	/	.	/	/	/	/	/
COc1cc(NC(=O)c2cccs2)c(OC)cc1NC(=O)c1ccco1	.	/	/	.	.	/	/	/
COc1ccc2occ(C(=O)c3coc4ccc(O)c(CN(C)C)c34)c2c1	.	.	.	.	.	/	/	/
CCOc1ccc(-c2[nH]ncc2Oc2ccccc2OC)c(O)c1	.	.	.	.	.	/	/	/
Cc1nc2c3ccccc3n(CC#N)c(=O)n2n1	.	.	.	4.7	.	8580	/	3036
COc1ccc(-c2cc(C(F)(F)F)n3nc(C(=O)N4CCCCC4)cc3n2)cc1OC	/	.	.	/	/	/	/	/
CCOc1ncccc1C(=O)NCC1COc2ccccc2O1 (stereo unspecified)	.	.	.	13	.	17888	/	4208
COc1cc2c(cc1OC)CN(CC(=O)NC(=O)NCc1ccco1)CC2	.	.	.	6.8	.	8812	/	.
NC(=O)c1cc(-c2ccccc2)nc(N2CCOCC2)n1	.	.	.	9.8	.	14624	.	4596
CCCc1nc2ccccc2c2nc(N)nn12	.	.	.	27	.	19312	.	6464
C/C=C/Cn1c(SCCCc2ccccc2)nc2c1c(=O)[nH]c(=O)n2C	.	.	.	6.3	.	8184	.	.
Cc1cc(-c2cccs2)c2c(n1)sc1c(=O)[nH]c(=O)[nH]c12	.	.	.	9.9	.	13116	.	.
CCCCNc1c(C(=O)OCC)c(C)nc2c1cnn2CC	/	/	.	/	/	/	/	/
CCOC(=O)c1ccccc1NC(=O)COc1ccccc1	.	.	.	13	.	16280	.	3624
C=CCCC(=O)Nc1nc(C)c(-c2csc(Nc3ccccc3OC)n2)s1	/	/	.	/	/	/	/	/
CCOC(=O)c1c(NC(=O)c2cccs2)sc(C)c1CC	.	.	.	3.8	.	10804	.	.
Cc1cc(-c2ccccc2)nc2cc(C(N)=O)nn12	.	/	.	9.4	.	9500	.	3836
CCOC(=O)Cn1nc(Cc2ccccc2)c2ccccc2c1=O	/	.	.	/	/	/	/	/
O=C1N(CN2CCN(c3cccc(Cl)c3)CC2)c2ccccc2C12OCCCO2	.	/	.	2.4	.	3096	.	.
CCCc1nnc(NC(=O)CCCN2C(=O)c3ccccc3C2=O)s1	/	.	.	/	/	/	/	/
COc1cc2c(cc1OC)C(c1ccc(N(C)C)cc1)CC(=O)N2 (stereo unspecified)	.	.	.	.	.	/	/	/
SMILES	MMP-13 inhibitor	Calb biofilm kill	hDAT+cocaine	D1 mod	AP ELISA ortho	D1 PAM confirm	D1 ag no DA	Isoprot counter
CCOC(=O)c1oc2nc(C(C)C)c3c(c2c1N)CC(C)(C)OC3	.	.	.	4.7	.	6644	.	2908
Oc1cccc2cc3cccc(O)c3c(O)c12	/	/	.	/	/	/	/	/
Nc1nnc(N2CCCCC2)s1	.	.	.	.	.	/	/	/
CC(C)CCNC(=O)c1cc(-c2ccco2)nc2ccccc12	/	.	.	/	/	/	/	/
O=C(NCc1cccc(Cl)c1)c1cnccn1	.	.	.	.	.	/	/	/
O=c1oc2ccccc2n1CCn1c2ccccc2c2nc3ccccc3nc21	.	.	.	.	.	/	/	/
COc1ccc(C(=O)Nc2ccncc2)cc1OC	.	.	.	13	.	20440	/	3884
CCCC(=O)N1CCN(c2ccc([N+](=O)[O-])c(NC(C)c3ccccc3)c2)CC1 (stereo unspecified)	/	/	.	/	/	/	/	/
